Laboratory results taken from ChEMBL document CHEMBL1255223, “Structure-activity relationship study of first selective inhibitor of excitatory amino acid transporter subtype 1: 2-Amino-4-(4-methoxyphenyl)-7-(naphthalen-1-yl)-5-oxo-5,6,7,8-tetrahydro-4H-chromene-3-carbonitrile (UCPH-101)” (J Med Chem, 2010).
Calls of active or inactive are those of the source. The rule behind the calls is not given here.

Experiments:
[1] = target: Excitatory amino acid transporter 1 (Homo sapiens, UniProt P43003); test: Inhibition of human EAAT1 expressed in HEK293 cells by [3H]D-Asp uptake assay; format: cell-based; settings: for pIC50: hek293
Excitatory amino acid transporter 1, sequence (P43003 whole entry): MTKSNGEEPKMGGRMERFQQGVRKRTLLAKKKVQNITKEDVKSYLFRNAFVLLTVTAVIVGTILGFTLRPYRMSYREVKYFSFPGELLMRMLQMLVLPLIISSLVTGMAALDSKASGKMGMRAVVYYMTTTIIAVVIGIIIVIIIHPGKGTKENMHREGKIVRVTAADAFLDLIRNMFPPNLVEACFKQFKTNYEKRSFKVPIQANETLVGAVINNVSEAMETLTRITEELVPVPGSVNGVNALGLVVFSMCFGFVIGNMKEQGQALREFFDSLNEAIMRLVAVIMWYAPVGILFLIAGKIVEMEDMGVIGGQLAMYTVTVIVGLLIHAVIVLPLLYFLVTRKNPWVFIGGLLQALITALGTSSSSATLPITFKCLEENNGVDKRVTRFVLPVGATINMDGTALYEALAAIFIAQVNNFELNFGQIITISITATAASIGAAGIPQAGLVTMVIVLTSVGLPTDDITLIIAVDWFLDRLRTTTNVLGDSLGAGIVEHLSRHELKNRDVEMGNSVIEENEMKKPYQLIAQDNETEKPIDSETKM

[2] = target: T1, Excitatory amino acid transporter 3 (Homo sapiens) (UniProt P43005); test: Inhibition of human EAAT3 expressed in HEK293 cells at 300 uM by [3H]D-Asp uptake assay; format: cell-based
T1 sequence (whole entry): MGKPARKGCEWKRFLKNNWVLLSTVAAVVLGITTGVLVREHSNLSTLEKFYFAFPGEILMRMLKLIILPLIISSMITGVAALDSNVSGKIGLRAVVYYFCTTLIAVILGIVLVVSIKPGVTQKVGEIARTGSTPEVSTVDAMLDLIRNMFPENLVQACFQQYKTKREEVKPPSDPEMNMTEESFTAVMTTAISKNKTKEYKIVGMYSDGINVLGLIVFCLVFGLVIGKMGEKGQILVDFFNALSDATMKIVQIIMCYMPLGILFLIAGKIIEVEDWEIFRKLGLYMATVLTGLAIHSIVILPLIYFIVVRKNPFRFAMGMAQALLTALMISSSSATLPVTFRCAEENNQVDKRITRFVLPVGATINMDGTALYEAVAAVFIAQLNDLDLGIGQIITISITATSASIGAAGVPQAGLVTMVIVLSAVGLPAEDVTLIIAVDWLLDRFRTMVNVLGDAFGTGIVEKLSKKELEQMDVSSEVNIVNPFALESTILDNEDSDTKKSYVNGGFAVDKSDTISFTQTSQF
In short: (§1)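 [3H]-D-Asp uptake was measured in HEK293 cell lines expressing EAAT2 or EAAT3. Each analogue was tested at the highest concentration possible for it (75, 100, 300 or 1000 μM) to assess inhibitory activity.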

[3] = target: Excitatory amino acid transporter 2 (Homo sapiens) (UniProt P43004); test: Inhibition of human EAAT2 expressed in HEK293 cells at 300 uM by [3H]D-Asp uptake assay; format: cell-based; in short: as §1
Excitatory amino acid transporter 2 (Homo sapiens), sequence (P43004 whole entry): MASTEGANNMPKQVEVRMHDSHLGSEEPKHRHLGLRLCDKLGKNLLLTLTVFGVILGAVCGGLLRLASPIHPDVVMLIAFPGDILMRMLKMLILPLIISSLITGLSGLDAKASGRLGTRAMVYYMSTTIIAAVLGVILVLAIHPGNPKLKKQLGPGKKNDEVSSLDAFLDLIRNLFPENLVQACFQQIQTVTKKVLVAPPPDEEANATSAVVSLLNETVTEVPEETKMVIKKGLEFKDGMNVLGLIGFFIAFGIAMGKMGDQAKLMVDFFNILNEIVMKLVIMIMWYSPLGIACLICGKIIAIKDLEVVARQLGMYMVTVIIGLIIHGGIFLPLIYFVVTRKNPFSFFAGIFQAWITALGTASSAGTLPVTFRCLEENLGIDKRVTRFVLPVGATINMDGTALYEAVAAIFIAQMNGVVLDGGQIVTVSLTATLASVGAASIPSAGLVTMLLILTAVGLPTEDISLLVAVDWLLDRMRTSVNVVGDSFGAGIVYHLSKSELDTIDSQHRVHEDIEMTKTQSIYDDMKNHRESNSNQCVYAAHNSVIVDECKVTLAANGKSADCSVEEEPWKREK

[4] = target: Excitatory amino acid transporter 2 (Homo sapiens) (UniProt P43004); test: Inhibition of human EAAT2 expressed in HEK293 cells at 100 uM by [3H]D-Asp uptake assay; format: cell-based; in short: as §1
[5] = target: T1, Excitatory amino acid transporter 3 (Homo sapiens); test: Inhibition of human EAAT3 expressed in HEK293 cells at 100 uM by [3H]D-Asp uptake assay; format: cell-based; in short: as §1
Brain = test: Drug level in Sprague-Dawley rat brain at 10 mg/kg; format: ADME, organism-based; set-up: dose 10 mg/kg; settings: in vivo
In short: (§2)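 Male Sprague-Dawley rats (225 g at arrival) received an oral dose of 10 mg/kg, formulated in 100% PEG400 (5 mL/kg). Three groups (n = 3/group) were sampled at 0.5, 1 and 2 h for cardiac EDTA plasma (under isoflurane) and whole brain homogenized in 70% acetonitrile. UPLC-MS/MS quantitation used an internal standard, with a brain limit of quantification of 10 ng/g.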

[6] = Terminal half life in Sprague-Dawley rat at 10 mg/kg; format: ADME, organism-based; set-up: dose 10 mg/kg; settings: in vivo, read-out: beta t1/2; in short: as §2
[7] = target: Excitatory amino acid transporter 2 (Homo sapiens) (UniProt P43004); test: Inhibition of human EAAT2 expressed in HEK293 cells at 1000 uM by [3H]D-Asp uptake assay; format: cell-based; in short: as §1
[8] = target: T1, Excitatory amino acid transporter 3 (Homo sapiens); test: Inhibition of human EAAT3 expressed in HEK293 cells at 1000 uM by [3H]D-Asp uptake assay; format: cell-based; in short: as §1
[9] = target: T1, Excitatory amino acid transporter 3 (Homo sapiens); test: Inhibition of human EAAT3 expressed in HEK293 cells at 75 uM by [3H]D-Asp uptake assay; format: cell-based; in short: as §1
[10] = target: Excitatory amino acid transporter 2 (Homo sapiens) (UniProt P43004); test: Inhibition of human EAAT2 expressed in HEK293 cells at 75 uM by [3H]D-Asp uptake assay; format: cell-based; in short: as §1

IC50 ([1]; read-out: IC50)	IC50 ([1]; read-out: pIC50 (converted))	inhibition [2]	inhibition [3]	inhibition [4]	inhibition [5]	SMILES	also measured
5.1 µM	4.79 µM	–	–	inactive	inactive	COc1ccc(C2C(C#N)=C(N)OC3=C2C(=O)CC(Cc2ccccc2)C3)cc1 (stereo unspecified)	–
3.2 µM	–	inactive	inactive	–	–	COc1ccc(C2C(C#N)=C(N)OC3=C2C(=O)CC(c2ccc4ccccc4c2)C3)cc1 (stereo unspecified)	–
0.43 µM	0.339 µM	–	–	inactive	inactive	CC1C(C#N)=C(N)OC2=C1C(=O)CC(c1cccc3ccccc13)C2 (stereo unspecified)	–
–	> 316 µM	inactive	inactive	–	–	N#CC1=C(N)OC2=C(C(=O)CCC2)C1c1ccccc1F (stereo unspecified)	–
> 100 µM	–	–	–	inactive	inactive	NC(=O)C1=C(N)OC2=C(C(=O)CC(c3ccccc3)C2)C1c1ccccc1 (stereo unspecified)	pIC50 [1]: < 4
3.8 µM	6.31 µM	–	–	–	–	N#CC1=C(N)OC2=C(C(=O)CC(c3ccccc3)C2)C1c1ccccc1 (stereo unspecified)	inhibition [7]: inactive; inhibition [8]: inactive
–	–	–	–	inactive	inactive	N#CC1=C(N)OC2=C(C(=O)CC(c3ccccc3)C2)C1c1ccccc1F (stereo unspecified)	–
–	> 316 µM	inactive	inactive	–	–	N#CC1=C(N)OC2=C(C1)C(=O)CC(c1ccccc1)C2 (stereo unspecified)	–
–	> 316 µM	inactive	inactive	–	–	CC1CC(=O)C2=C(C1)OC(N)=C(C#N)C2c1ccc2c(c1)OCO2 (stereo unspecified)	–
> 75 µM	> 158 µM	–	–	–	–	CC(C)(C)OC(=O)C1=C(N)OC2=C(C(=O)CC(c3ccccc3)C2)C1c1ccccc1 (stereo unspecified)	inhibition [9]: inactive; inhibition [10]: inactive
> 100 µM	–	–	–	inactive	inactive	N#CC1=COC2=C(C(=O)CC(c3ccccc3)C2)C1c1ccccc1 (stereo unspecified)	pIC50 [1]: < 4
> 100 µM	–	–	–	inactive	inactive	NC1=CC(c2ccccc2)C2=C(CC(c3ccccc3)CC2=O)O1 (stereo unspecified)	pIC50 [1]: < 4
–	–	inactive	inactive	–	–	CC1C(C#N)=C(N)OC2=C1C(=O)CC(c1ccccc1)C2 (stereo unspecified)	–

The remaining lines, values behind:

SMILES	IC50 ([1]; read-out: IC50)	IC50 ([1]; read-out: pIC50 (converted))	inhibition [2]	inhibition [3]	inhibition [4]	inhibition [5]	also measured
N#CC1=C(N)OC2=C(C(=O)N[C@@H](c3ccccc3)C2)[C@@H]1c1ccccc1 (relative stereo)	> 300 µM	> 316 µM	inactive	inactive	–	–	–
COc1ccc(C2C(C#N)=C(N)OC3=C2C(=O)CC(c2cccc4ccccc24)C3)cc1 (stereo unspecified)	–	–	inactive	inactive	–	–	Drug uptake (Brain): < 10 ng/g; half-life [6]: 30 min
CCO/C=N/C1=C(C#N)C(c2ccccc2)C2=C(CC(c3ccccc3)CC2=O)O1 (stereo unspecified)	> 1000 µM	–	–	–	–	–	inhibition [7]: inactive; inhibition [8]: inactive; pIC50 [1]: < 3
COC(=O)C1=C(N)OC2=C(C(=O)CC(c3ccccc3)C2)C1c1ccccc1 (stereo unspecified)	> 300 µM	> 316 µM	inactive	inactive	–	–	–
N#CC1=C(N)OC2=C(C(=O)O[C@H](c3ccccc3)C2)[C@@H]1c1ccccc1 (relative stereo)	> 300 µM	> 316 µM	inactive	inactive	–	–	–
CC(=O)NC1=C(C#N)C(c2ccccc2)C2=C(CC(c3ccccc3)CC2=O)O1 (stereo unspecified)	> 100 µM	–	–	–	inactive	inactive	pIC50 [1]: < 4
N#CC1=C(N)OC2=C(C(=O)N[C@H](c3ccccc3)C2)[C@@H]1c1ccccc1 (relative stereo)	> 300 µM	> 316 µM	inactive	inactive	–	–	–
N#CC1=C(N)OC2=C(C(=O)O[C@@H](c3ccccc3)C2)[C@@H]1c1ccccc1 (relative stereo)	> 300 µM	> 316 µM	inactive	inactive	–	–	–
